Experimental data from ChEMBL document CHEMBL2396592, “Discovery of Dap-3 polymyxin analogues for the treatment of multidrug-resistant Gram-negative nosocomial infections” (J Med Chem, 2013).
Values after ≈ are worked out from the molar mass of the structure shown. Where a SMILES comes first, the peptide text is derived from it. Bridges are numbered along the chain shown (N, C = ends). [ ]: non-standard residue; d: D form. The star is where a group is joined. Benzoyl(3-Ph) = O=C(c1cccc(-c2ccccc2)c1)*; Benzoyl(4-Ph) = O=C(c1ccc(-c2ccccc2)cc1)*; X11 = COc1cc(C(=O)*)cc(-c2ccccc2)c1; X12 = O=C(c1ccc(Cl)c(-c2ccccc2)c1)*; X16 = COc1cc(C(=O)*)cc(-c2ccccc2)n1; X17 = O=S(=O)(c1cccc(-c2ccccc2)c1)*; X19 = O=C(c1ccnc(-c2cccc(Cl)c2)c1)*; X15 = N#Cc1ccc(C(=O)*)cc1-c1ccccc1; X10 = O=C(c1ccnc(-c2ccccc2Cl)c1)*; X13 = COc1ccc(-c2ccccc2)cc1C(=O)*; X14 = O=C(c1ccc(Oc2ccccc2)nc1)*; Dab = NCC[C@H](N)C(=O)O; Dap = NC[C@H](N)C(=O)O

Legend:
[1] = Cytotoxicity against human RPTEC after 24 hrs by LDH assay; format: cell-based; conditions: RPTEC cells, read-out: TC50
Outline: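 Primary human renal proximal tubule epithelial cells in REGM (EGF, hydrocortisone, epinephrine, insulin, T3, transferrin, gentamycin/amphotericin-B, FBS). After 72 h of growth at 37 °C, 5% CO2, cells were exposed for 24 h to aqueous compound at 100, 67, 44, 30, 20 and 13 μM. LDH release into the supernatant was measured by kit and TC50 (μM) derived, with PMB and PMBN as controls.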

[2] = tested on: Escherichia coli; assay: Antibacterial activity against polymyxin-sensitive Escherichia coli isolate 1 assessed as growth inhibition by broth microdilution method; format: functional
[3] = tested on: Klebsiella pneumoniae; assay: Antibacterial activity against polymyxin-sensitive ESBL-positive Klebsiella pneumoniae clinical isolate 3700 assessed as growth inhibition by broth microdilution method; format: functional
[4] = tested on: Acinetobacter baumannii; assay: Antibacterial activity against polymyxin-sensitive Acinetobacter baumannii clinical isolate 3167 assessed as growth inhibition by broth microdilution method; format: functional
[5] = tested on: Acinetobacter baumannii; assay: Antibacterial activity against polymyxin-resistant Acinetobacter baumannii clinical isolate 1649 assessed as growth inhibition by broth microdilution method; format: functional
[6] = tested on: Acinetobacter baumannii; assay: Bactericidal activity against polymyxin-resistant Acinetobacter baumannii clinical isolate 1649; format: functional
[7] = tested on: Pseudomonas aeruginosa; assay: Antibacterial activity against polymyxin-sensitive Pseudomonas aeruginosa 1401 assessed as growth inhibition by broth microdilution method; format: functional
Outline: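 CLSI broth microdilution MIC against P. aeruginosa 1401 (PA01) and 1402 (UC12120), the two strains used in the mouse thigh model.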

[8] = tested on: Pseudomonas aeruginosa; assay: Antibacterial activity against polymyxin-resistant Pseudomonas aeruginosa clinical isolate 1646 assessed as growth inhibition by broth microdilution method; format: functional
Outline: (§1)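 Test strain PA-1646 is a P. aeruginosa isolate with a mutated PmrAB two-component system. The system is constitutively active, so the modified lipid A moiety is constantly expressed on the cell surface, giving a polymyxin-resistant phenotype.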

[9] = tested on: Pseudomonas aeruginosa; assay: Bactericidal activity against polymyxin-resistant Pseudomonas aeruginosa clinical isolate 1646; format: functional; outline: as §1

Compound | CC50 at 24 h [1] [µM] | MIC [2] [µg/mL] | MIC [3] [µg/mL] | MIC [4] [µg/mL] | MIC [5] [µg/mL] | MBC [6] [µg/mL] | MIC [7] [µg/mL] | MIC [8] [µg/mL] | MBC [9] [µg/mL]
CC(C)C[C@@H]1NC(=O)[C@@H](Cc2ccccc2)NC(=O)[C@H](CCN)NC(=O)[C@@H](NC(=O)[C@H](CN)NC(=O)[C@@H](NC(=O)[C@H](CCN)NC(=O)c2ccnc(-c3ccccc3Cl)c2)[C@@H](C)O)CCNC(=O)[C@H]([C@@H](C)O)NC(=O)[C@H](CCN)NC(=O)[C@H](CCN)NC1=O (X10-[Dab]T[Dap][Dab][Dab][dF]L[Dab][Dab]T; lactam 4-C) | 86 | 0.125 | 0.25 | 0.25 | 1 | 1 (≈ 0.791 µM) | 0.5 | 4 | 16 (≈ 12.6 µM)
COc1cc(C(=O)N[C@@H](CCN)C(=O)N[C@H](C(=O)N[C@@H](CN)C(=O)N[C@H]2CCNC(=O)[C@H]([C@@H](C)O)NC(=O)[C@H](CCN)NC(=O)[C@H](CCN)NC(=O)[C@H](CC(C)C)NC(=O)[C@@H](Cc3ccccc3)NC(=O)[C@H](CCN)NC2=O)[C@@H](C)O)cc(-c2ccccc2)c1 (X11-[Dab]T[Dap][Dab][Dab][dF]L[Dab][Dab]T; lactam 4-C) | 26 | 0.25 | 0.25 | 0.25 | 4 | 8 (≈ 6.35 µM) | 0.5 | 2 | 4 (≈ 3.18 µM)
CC(C)C[C@@H]1NC(=O)[C@@H](Cc2ccccc2)NC(=O)[C@H](CCN)NC(=O)[C@@H](NC(=O)[C@H](CN)NC(=O)[C@@H](NC(=O)[C@H](CCN)NC(=O)c2ccc(Cl)c(-c3ccccc3)c2)[C@@H](C)O)CCNC(=O)[C@H]([C@@H](C)O)NC(=O)[C@H](CCN)NC(=O)[C@H](CCN)NC1=O (X12-[Dab]T[Dap][Dab][Dab][dF]L[Dab][Dab]T; lactam 4-C) | 14 | 0.25 | 0.25 | 0.5 | 1 | 1 (≈ 0.791 µM) | 1 | 0.5 | 1 (≈ 0.791 µM)
COc1ccc(-c2ccccc2)cc1C(=O)N[C@@H](CCN)C(=O)N[C@H](C(=O)N[C@@H](CN)C(=O)N[C@H]1CCNC(=O)[C@H]([C@@H](C)O)NC(=O)[C@H](CCN)NC(=O)[C@H](CCN)NC(=O)[C@H](CC(C)C)NC(=O)[C@@H](Cc2ccccc2)NC(=O)[C@H](CCN)NC1=O)[C@@H](C)O (X13-[Dab]T[Dap][Dab][Dab][dF]L[Dab][Dab]T; lactam 4-C) | 19 | 0.5 | 0.25 | 0.25 | 4 | 4 (≈ 3.18 µM) | 0.5 | 2 | 2 (≈ 1.59 µM)
CC(C)C[C@@H]1NC(=O)[C@@H](Cc2ccccc2)NC(=O)[C@H](CCN)NC(=O)[C@@H](NC(=O)[C@H](CN)NC(=O)[C@@H](NC(=O)[C@H](CCN)NC(=O)c2ccc(Oc3ccccc3)nc2)[C@@H](C)O)CCNC(=O)[C@H]([C@@H](C)O)NC(=O)[C@H](CCN)NC(=O)[C@H](CCN)NC1=O (X14-[Dab]T[Dap][Dab][Dab][dF]L[Dab][Dab]T; lactam 4-C) | 61 | 0.25 | 0.25 | 0.25 | 2 | 4 (≈ 3.21 µM) | 1 | 4 | 16 (≈ 12.8 µM)
CC(C)C[C@@H]1NC(=O)[C@@H](Cc2ccccc2)NC(=O)[C@H](CCN)NC(=O)[C@@H](NC(=O)[C@H](CN)NC(=O)[C@@H](NC(=O)[C@H](CCN)NC(=O)c2ccc(C#N)c(-c3ccccc3)c2)[C@@H](C)O)CCNC(=O)[C@H]([C@@H](C)O)NC(=O)[C@H](CCN)NC(=O)[C@H](CCN)NC1=O (X15-[Dab]T[Dap][Dab][Dab][dF]L[Dab][Dab]T; lactam 4-C) | 39 | 0.125 | 0.25 | 0.25 | 0.5 | 0.5 (≈ 0.399 µM) | 0.25 | 2 | 4 (≈ 3.19 µM)
COc1cc(C(=O)N[C@@H](CCN)C(=O)N[C@H](C(=O)N[C@@H](CN)C(=O)N[C@H]2CCNC(=O)[C@H]([C@@H](C)O)NC(=O)[C@H](CCN)NC(=O)[C@H](CCN)NC(=O)[C@H](CC(C)C)NC(=O)[C@@H](Cc3ccccc3)NC(=O)[C@H](CCN)NC2=O)[C@@H](C)O)cc(-c2ccccc2)n1 (X16-[Dab]T[Dap][Dab][Dab][dF]L[Dab][Dab]T; lactam 4-C) | 24 | 0.25 | 0.25 | 0.5 | 4 | 4 (≈ 3.17 µM) | 0.5 | 1 | 1 (≈ 0.793 µM)
CC(C)C[C@@H]1NC(=O)[C@@H](Cc2ccccc2)NC(=O)[C@H](CCN)NC(=O)[C@@H](NC(=O)[C@H](CN)NC(=O)[C@@H](NC(=O)[C@H](CCN)NS(=O)(=O)c2cccc(-c3ccccc3)c2)[C@@H](C)O)CCNC(=O)[C@H]([C@@H](C)O)NC(=O)[C@H](CCN)NC(=O)[C@H](CCN)NC1=O (X17-[Dab]T[Dap][Dab][Dab][dF]L[Dab][Dab]T; lactam 4-C) | 42 | 0.25 | 0.5 | 1 | 64 | > 64 | 0.25 | 2 | 4 (≈ 3.16 µM)
CC(C)C[C@@H]1NC(=O)[C@@H](Cc2ccccc2)NC(=O)[C@H](CCN)NC(=O)[C@@H](NC(=O)[C@H](CN)NC(=O)[C@@H](NC(=O)[C@H](CCN)NC(=O)c2ccnc(-c3cccc(Cl)c3)c2)[C@@H](C)O)CCNC(=O)[C@H]([C@@H](C)O)NC(=O)[C@H](CCN)NC(=O)[C@H](CCN)NC1=O (X19-[Dab]T[Dap][Dab][Dab][dF]L[Dab][Dab]T; lactam 4-C) | 34 | 0.125 | 0.5 | 0.25 | 0.5 | 0.5 (≈ 0.395 µM) | 0.5 | 1 | 1 (≈ 0.791 µM)
CC(C)C[C@@H]1NC(=O)[C@@H](Cc2ccccc2)NC(=O)[C@H](CCN)NC(=O)[C@@H](NC(=O)[C@H](CN)NC(=O)[C@@H](NC(=O)[C@H](CCN)NC(=O)c2cccc(-c3ccccc3)c2)[C@@H](C)O)CCNC(=O)[C@H]([C@@H](C)O)NC(=O)[C@H](CCN)NC(=O)[C@H](CCN)NC1=O ({Benzoyl(3-Ph)}-[Dab]T[Dap][Dab][Dab][dF]L[Dab][Dab]T; lactam 4-C) | 21 | 0.25 | 0.5 | 0.25 | 2 | 2 (≈ 1.63 µM) | 0.5 | 1 | 2 (≈ 1.63 µM)
CC(C)C[C@@H]1NC(=O)[C@@H](Cc2ccccc2)NC(=O)[C@H](CCN)NC(=O)[C@@H](NC(=O)[C@H](CN)NC(=O)[C@@H](NC(=O)[C@H](CCN)NC(=O)c2ccc(-c3ccccc3)cc2)[C@@H](C)O)CCNC(=O)[C@H]([C@@H](C)O)NC(=O)[C@H](CCN)NC(=O)[C@H](CCN)NC1=O ({Benzoyl(4-Ph)}-[Dab]T[Dap][Dab][Dab][dF]L[Dab][Dab]T; lactam 4-C) | 28 | 0.25 | 0.25 | 0.25 | 1 | 1 (≈ 0.813 µM) | 0.5 | 0.5 | 1 (≈ 0.813 µM)
